Source: ChEMBL document CHEMBL4339192, “De Novo Designed Amphipathic α-Helical Antimicrobial Peptides Incorporating Dab and Dap Residues on the Polar Face To Treat the Gram-Negative Pathogen, Acinetobacter baumannii” (J Med Chem, 2019)
Converted amounts (≈) assume the structure as drawn. Where a SMILES comes first, the peptide text is derived from it. [ ]: non-standard residue; d: D form. Dab = NCC[C@H](N)C(=O)O

Legend:
[1] = Therapeutic index, ratio of HC50 for human RBC to MIC for polymyxin B/colistin-resistant Acinetobacter baumannii M89941; format: toxicity; conditions: human red blood cells, read-out: TI
How it was run: (§1)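 T.I. = HC50/MIC. For HC50, peptide (quantified by amino acid analysis) was two-fold serially diluted over 12 concentrations up to 1000 μg/mL. It was incubated with 1% fresh human erythrocytes in PBS, pH 7.4, for 18 h at 37 °C. After 800g centrifugation, hemoglobin was read at 570 nm against water (100%) and no-peptide (0%) controls. HC50 came from a lysis-versus-concentration plot, average of 3 replicates.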

[2] = Hemolytic activity against human RBC measured after 18 hrs by spectrophotometric method; format: ADME, cell-based, Erythrocyte; conditions: human red blood cells (erythrocytes)
How it was run: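 Peptide (amount by amino acid analysis), two-fold serial dilutions at 12 concentrations up to 1000 μg/mL, with 1% human erythrocytes in PBS pH 7.4, 37 °C, 18 h. Unlysed cells removed by centrifugation (800g); hemoglobin read at 570 nm. Water-lysed cells = 100%, no-peptide cells = 0%. HC50 from plot of % lysis vs concentration (μM), average of 3 replicates.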

Acinetobacter baumannii [3] = experiment: Antibacterial activity against Acinetobacter baumannii isolate 964304 measured after 24 hrs by microtiter dilution method; format: functional; conditions: isolate 964304, 24 h
How it was run: (§2)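 Broth microdilution in Mueller-Hinton (MH) medium. […] Plates were incubated 24 h at 37 °C. MIC was the lowest peptide concentration that inhibited growth, based on three sets of replicates.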

Acinetobacter baumannii [4] = experiment: Antibacterial activity against Acinetobacter baumannii isolate 961997 measured after 24 hrs by microtiter dilution method; format: functional; conditions: isolate 961997, 24 h; how it was run: as §2
Acinetobacter baumannii [5] = experiment: Antibacterial activity against Acinetobacter baumannii isolate 981650 measured after 24 hrs by microtiter dilution method; format: functional; conditions: isolate 981650, 24 h; how it was run: as §2
Acinetobacter baumannii [6] = experiment: Antibacterial activity against Acinetobacter baumannii isolate 1010282 measured after 24 hrs by microtiter dilution method; format: functional; conditions: isolate 1010282, 24 h; how it was run: as §2
Acinetobacter baumannii [7] = experiment: Antibacterial activity against Acinetobacter baumannii 649 measured after 24 hrs by microtiter dilution method; format: functional; conditions: Acinetobacter baumannii, 649, 24 h; how it was run: as §2
Acinetobacter baumannii [8] = experiment: Antibacterial activity against Acinetobacter baumannii isolate 968886 measured after 24 hrs by microtiter dilution method; format: functional; conditions: isolate 968886, 24 h; how it was run: as §2
Acinetobacter baumannii [9] = experiment: Antibacterial activity against Acinetobacter baumannii isolate 1018887 measured after 24 hrs by microtiter dilution method; format: functional; conditions: isolate 1018887, 24 h; how it was run: as §2
Acinetobacter baumannii [10] = experiment: Antibacterial activity against Acinetobacter baumannii isolate 1001611 measured after 24 hrs by microtiter dilution method; format: functional; conditions: isolate 1001611, 24 h; how it was run: as §2
Acinetobacter baumannii [11] = experiment: Antibacterial activity against Acinetobacter baumannii isolate 1007660 measured after 24 hrs by microtiter dilution method; format: functional; conditions: isolate 1007660, 24 h; how it was run: as §2
Acinetobacter baumannii [12] = experiment: Antibacterial activity against polymyxin B/colistin-resistant Acinetobacter baumannii M89949 measured after 24 hrs by microtiter dilution method; format: functional; conditions: M89949, 24 h; how it was run: as §2
Acinetobacter baumannii [13] = experiment: Antibacterial activity against Acinetobacter baumannii isolate 9383370 measured after 24 hrs by microtiter dilution method; format: functional; conditions: isolate 9383370, 24 h; how it was run: as §2
Acinetobacter baumannii [14] = experiment: Antibacterial activity against Acinetobacter baumannii isolate 965463 measured after 24 hrs by microtiter dilution method; format: functional; conditions: isolate 965463, 24 h; how it was run: as §2
Acinetobacter baumannii [15] = experiment: Antibacterial activity against Acinetobacter baumannii isolate 963659 measured after 24 hrs by microtiter dilution method; format: functional; conditions: isolate 963659, 24 h; how it was run: as §2
Acinetobacter baumannii [16] = experiment: Antibacterial activity against Acinetobacter baumannii isolate 1035794 measured after 24 hrs by microtiter dilution method; format: functional; conditions: isolate 1035794, 24 h; how it was run: as §2
[17] = Therapeutic index, ratio of HC50 for human RBC to MIC for polymyxin B/colistin-resistant Acinetobacter baumannii M89955; format: toxicity; conditions: human red blood cells, read-out: TI; how it was run: as §1
Acinetobacter baumannii [18] = experiment: Antibacterial activity against Acinetobacter baumannii 649 measured after 24 hrs in presence of 25% human serum by microtiter dilution method; format: functional; conditions: Acinetobacter baumannii, 649, 24 h
How it was run: (§3)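 Blood strain 649 was tested by MH broth microdilution with and without 25% (v/v) human serum added to the medium. The test used a final inoculum of 5 × 10^5 cfu/mL and incubation at 37 °C. The ratio is the MIC in serum over the MIC in MH alone.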

[19] = Therapeutic index, ratio of HC50 for human RBC to MIC for polymyxin B/colistin-resistant Acinetobacter baumannii M89963; format: toxicity; conditions: human red blood cells, read-out: TI; how it was run: as §1
[20] = Therapeutic index, ratio of HC50 for human RBC to MIC for polymyxin B/colistin-resistant Acinetobacter baumannii M89951; format: toxicity; conditions: human red blood cells, read-out: TI; how it was run: as §1
[21] = Therapeutic index, ratio of HC50 for human RBC to MIC for polymyxin B/colistin-resistant Acinetobacter baumannii M89952; format: toxicity; conditions: human red blood cells, read-out: TI; how it was run: as §1
[22] = Therapeutic index, ratio of HC50 for human RBC to MIC for polymyxin B/colistin-resistant Acinetobacter baumannii M89949; format: toxicity; conditions: human red blood cells, read-out: TI; how it was run: as §1
Acinetobacter baumannii [23] = experiment: Antibacterial activity against polymyxin B/colistin-resistant Acinetobacter baumannii M89963 measured after 24 hrs by microtiter dilution method; format: functional; conditions: M89963, 24 h; how it was run: as §2
Acinetobacter baumannii [24] = experiment: Antibacterial activity against Acinetobacter baumannii isolate 963618 measured after 24 hrs by microtiter dilution method; format: functional; conditions: isolate 963618, 24 h; how it was run: as §2
Acinetobacter baumannii [25] = experiment: Antibacterial activity against Acinetobacter baumannii isolate 1021371 measured after 24 hrs by microtiter dilution method; format: functional; conditions: isolate 1021371, 24 h; how it was run: as §2
Acinetobacter baumannii [26] = experiment: Antibacterial activity against Acinetobacter baumannii isolate 1035166 measured after 24 hrs by microtiter dilution method; format: functional; conditions: isolate 1035166, 24 h; how it was run: as §2
Acinetobacter baumannii [27] = experiment: Antibacterial activity against polymyxin B/colistin-resistant Acinetobacter baumannii M89953 measured after 24 hrs by microtiter dilution method; format: functional; conditions: M89953, 24 h; how it was run: as §2
Acinetobacter baumannii [28] = experiment: Antibacterial activity against polymyxin B/colistin-resistant Acinetobacter baumannii M89955 measured after 24 hrs by microtiter dilution method; format: functional; conditions: M89955, 24 h; how it was run: as §2
Acinetobacter baumannii [29] = experiment: Antibacterial activity against polymyxin B/colistin-resistant Acinetobacter baumannii M89952 measured after 24 hrs by microtiter dilution method; format: functional; conditions: M89952, 24 h; how it was run: as §2
Acinetobacter baumannii [30] = experiment: Ratio of MIC for Acinetobacter baumannii 649 measured in presence of 25% human serum to MIC for Acinetobacter baumannii 649 in absence of 25% human serum; format: functional; how it was run: as §3
Acinetobacter baumannii [31] = experiment: Antibacterial activity against Acinetobacter baumannii isolate 1017395 measured after 24 hrs by microtiter dilution method; format: functional; conditions: isolate 1017395, 24 h; how it was run: as §2
Acinetobacter baumannii [32] = experiment: Antibacterial activity against polymyxin B/colistin-resistant Acinetobacter baumannii M89951 measured after 24 hrs by microtiter dilution method; format: functional; conditions: M89951, 24 h; how it was run: as §2
Acinetobacter baumannii [33] = experiment: Antibacterial activity against Acinetobacter baumannii isolate 952654 measured after 24 hrs by microtiter dilution method; format: functional; conditions: isolate 952654, 24 h; how it was run: as §2
Acinetobacter baumannii [34] = experiment: Antibacterial activity against Acinetobacter baumannii isolate 1002956 measured after 24 hrs by microtiter dilution method; format: functional; conditions: isolate 1002956, 24 h; how it was run: as §2
Acinetobacter baumannii [35] = experiment: Antibacterial activity against Acinetobacter baumannii isolate 1010245 measured after 24 hrs by microtiter dilution method; format: functional; conditions: isolate 1010245, 24 h; how it was run: as §2
[36] = Therapeutic index, ratio of HC50 for human RBC to MIC for polymyxin B/colistin-resistant Acinetobacter baumannii M89953; format: toxicity; conditions: human red blood cells, read-out: TI; how it was run: as §1
Acinetobacter baumannii [37] = experiment: Antibacterial activity against polymyxin B/colistin-resistant Acinetobacter baumannii M89941 measured after 24 hrs by microtiter dilution method; format: functional; conditions: M89941, 24 h; how it was run: as §2
Acinetobacter baumannii [38] = experiment: Antibacterial activity against Acinetobacter baumannii isolate 977751 measured after 24 hrs by microtiter dilution method; format: functional; conditions: isolate 977751, 24 h; how it was run: as §2

CC(=O)N[C@H](CCCCN)C(=O)N[C@H](CC(C)C)C(=O)N[C@@H](CCN)C(=O)N[C@H](CO)C(=O)N[C@H](CC(C)C)C(=O)N[C@H](CC(C)C)C(=O)N[C@@H](CCN)C(=O)N[C@@H](C(=O)N[C@H](CC(C)C)C(=O)N[C@H](CO)C(=O)N[C@@H](CCN)C(=O)N[C@H](C)C(=O)N[C@H](C)C(=O)N[C@H](C)C(=O)N[C@H](C)C(=O)N[C@H](C)C(=O)N[C@H](CC(C)C)C(=O)N[C@@H](CCN)C(=O)N[C@@H](C(=O)N[C@H](CC(C)C)C(=O)N[C@H](CC(C)C)C(=O)N[C@@H](CCN)C(=O)N[C@H](C)C(=O)N[C@H](CC(C)C)C(=O)N[C@H](CO)C(=O)N[C@@H](CCN)C(N)=O)[C@H](C)O)[C@H](C)O (Ac-[dK][dL][Dab][dS][dL][dL][Dab][dT][dL][dS][Dab][dA][dA][dA][dA][dA][dL][Dab][dT][dL][dL][Dab][dA][dL][dS][Dab]-NH2)
selectivity ratio [1]: 8.6 | HC50 at 18 h [2]: 7.7 µM | MIC (Acinetobacter baumannii [3]): 1.5 µM (≈ 3.87 µg/mL) | MIC (Acinetobacter baumannii [4]): 0.8 µM (≈ 2.07 µg/mL) | MIC (Acinetobacter baumannii [5]): 0.4 µM (≈ 1.03 µg/mL) | MIC (Acinetobacter baumannii [6]): 0.8 µM (≈ 2.07 µg/mL) | MIC (Acinetobacter baumannii [7]): 0.8 µM (≈ 2.07 µg/mL) | MIC (Acinetobacter baumannii [8]): 0.8 µM (≈ 2.07 µg/mL) | MIC (Acinetobacter baumannii [9]): 0.5 µM (≈ 1.29 µg/mL) | MIC (Acinetobacter baumannii [10]): 0.8 µM (≈ 2.07 µg/mL) | MIC (Acinetobacter baumannii [11]): 0.8 µM (≈ 2.07 µg/mL) | MIC (Acinetobacter baumannii [12]): 0.8 µM (≈ 2.07 µg/mL) | MIC (Acinetobacter baumannii [13]): 1.5 µM (≈ 3.87 µg/mL) | MIC (Acinetobacter baumannii [14]): 0.8 µM (≈ 2.07 µg/mL) | MIC (Acinetobacter baumannii [15]): 0.4 µM (≈ 1.03 µg/mL) | MIC (Acinetobacter baumannii [16]): 0.8 µM (≈ 2.07 µg/mL) | selectivity ratio [17]: 8.6 | MIC (Acinetobacter baumannii [18]): 3 µM | selectivity ratio [19]: 8.6 | selectivity ratio [20]: 8.6 | selectivity ratio [21]: 8.6 | selectivity ratio [22]: 8.6 | MIC (Acinetobacter baumannii [23]): 0.8 µM (≈ 2.07 µg/mL) | MIC (Acinetobacter baumannii [24]): 0.8 µM (≈ 2.07 µg/mL) | MIC (Acinetobacter baumannii [25]): 0.8 µM (≈ 2.07 µg/mL) | MIC (Acinetobacter baumannii [26]): 0.8 µM (≈ 2.07 µg/mL) | MIC (Acinetobacter baumannii [27]): 0.8 µM (≈ 2.07 µg/mL) | MIC (Acinetobacter baumannii [28]): 0.8 µM (≈ 2.07 µg/mL) | MIC (Acinetobacter baumannii [29]): 0.8 µM (≈ 2.07 µg/mL) | Ratio (Acinetobacter baumannii [30]): 4 | MIC (Acinetobacter baumannii [31]): 0.8 µM (≈ 2.07 µg/mL) | MIC (Acinetobacter baumannii [32]): 0.8 µM (≈ 2.07 µg/mL) | MIC (Acinetobacter baumannii [33]): 0.8 µM (≈ 2.07 µg/mL) | MIC (Acinetobacter baumannii [34]): 0.8 µM (≈ 2.07 µg/mL) | MIC (Acinetobacter baumannii [35]): 0.8 µM (≈ 2.07 µg/mL) | selectivity ratio [36]: 8.6 | MIC (Acinetobacter baumannii [37]): 1.5 µM (≈ 3.87 µg/mL) | MIC (Acinetobacter baumannii [38]): 3.1 µM (≈ 8.01 µg/mL)
